The values that follow come from ChEMBL document CHEMBL1132574, “Metallopeptidase inhibitors of tetanus toxin: A combinatorial approach” (J Med Chem, 1999).

The target in this assay is T1, Tetanus toxin (Clostridium tetani (strain Massachusetts / E88), UniProt P04958).
T1 sequence (P04958 whole entry): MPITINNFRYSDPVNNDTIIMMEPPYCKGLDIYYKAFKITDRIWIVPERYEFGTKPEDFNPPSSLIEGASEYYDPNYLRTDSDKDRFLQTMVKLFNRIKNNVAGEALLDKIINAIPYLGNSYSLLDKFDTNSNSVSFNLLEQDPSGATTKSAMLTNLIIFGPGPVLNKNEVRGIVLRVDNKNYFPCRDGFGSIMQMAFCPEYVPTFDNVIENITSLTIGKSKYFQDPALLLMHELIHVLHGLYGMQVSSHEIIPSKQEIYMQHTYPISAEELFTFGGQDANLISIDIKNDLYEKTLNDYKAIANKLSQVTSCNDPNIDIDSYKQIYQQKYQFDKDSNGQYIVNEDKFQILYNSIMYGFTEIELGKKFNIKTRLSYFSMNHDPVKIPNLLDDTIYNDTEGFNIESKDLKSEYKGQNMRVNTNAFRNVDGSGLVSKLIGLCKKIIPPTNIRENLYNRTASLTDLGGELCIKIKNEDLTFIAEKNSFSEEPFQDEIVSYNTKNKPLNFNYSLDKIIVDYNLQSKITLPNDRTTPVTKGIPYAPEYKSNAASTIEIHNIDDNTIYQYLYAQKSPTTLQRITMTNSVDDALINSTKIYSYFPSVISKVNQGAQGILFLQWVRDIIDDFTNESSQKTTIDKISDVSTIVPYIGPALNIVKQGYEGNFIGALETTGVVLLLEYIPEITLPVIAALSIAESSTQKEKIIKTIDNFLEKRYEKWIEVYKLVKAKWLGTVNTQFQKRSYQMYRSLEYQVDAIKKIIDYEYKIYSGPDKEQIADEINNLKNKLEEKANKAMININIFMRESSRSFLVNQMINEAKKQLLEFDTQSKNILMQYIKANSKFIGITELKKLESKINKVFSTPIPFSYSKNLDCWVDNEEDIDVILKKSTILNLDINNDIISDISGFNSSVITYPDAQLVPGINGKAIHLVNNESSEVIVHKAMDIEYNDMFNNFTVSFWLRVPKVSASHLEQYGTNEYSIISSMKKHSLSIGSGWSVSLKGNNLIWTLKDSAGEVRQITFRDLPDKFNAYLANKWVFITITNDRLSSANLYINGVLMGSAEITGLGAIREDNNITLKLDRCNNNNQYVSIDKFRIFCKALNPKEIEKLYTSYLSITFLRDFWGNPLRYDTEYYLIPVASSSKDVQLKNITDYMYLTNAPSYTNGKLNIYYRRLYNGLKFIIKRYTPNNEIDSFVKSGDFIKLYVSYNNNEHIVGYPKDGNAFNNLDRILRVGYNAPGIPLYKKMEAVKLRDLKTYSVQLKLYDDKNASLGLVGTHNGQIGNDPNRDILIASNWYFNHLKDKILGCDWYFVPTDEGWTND
Kind of assay: Inhibition of tetanus neurotoxin (TeNt). In short, it runs like this: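 TeNt metallopeptidase activity on the fluorescent substrate [Pya⁸⁸]S39-88 (40, 50, 66, 100, 200 μM) in 20 mM Hepes pH 7.4, 100 mM NaCl, 0.1 mM DTT at 37 °C. Inhibitor absent or at 1, 10, 33, 100 μM. Rate read by RP-HPLC as the appearance of fluorescent product [Pya⁸⁸]S77-88. Lineweaver–Burk analysis; mean of three independent experiments in triplicate.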

Usually Ki stands for a measure of affinity in units of concentration, obtained from inhibition or displacement. Low values mean tighter binding, high ones weaker binding. In the case of `N[C@@H](CCS(N)(=O)=O)[C@@H](S)C(=O)N[C@@H](Cc1ccc(O)cc1)C(=O)N[C@@H](Cc1c[nH]cn1)C(=O)O`, the Ki is 5 µM. In other words, the single-digit micromolar range.
For `N[C@@H](CCS(N)(=O)=O)[C@@H](S)C(=O)N[C@@H](Cc1ccc(O)cc1)C(=O)N[C@@H](Cc1cnc[nH]1)C(=O)NCc1ccccc1` the value was 3.9 µM; for `NC(=O)CC[C@@H](N)CS`, 250 µM; for `N[C@@H](CS)CCS(N)(=O)=O`, 100 µM.
As to `N[C@@H](CCS(N)(=O)=O)[C@H](S)C(=O)N[C@@H](Cc1ccc(O)cc1)C(=O)N[C@@H](Cc1c[nH]cn1)C(=O)O`, the Ki was 15 µM. Against the preceding compound, the Ki is about 6.7-fold lower.
For `N[C@@H](CCS(N)(=O)=O)[C@H](S)C(=O)N[C@@H](Cc1ccc(O)cc1)C(=O)N[C@@H](Cc1c[nH]cn1)C(=O)NCc1ccccc1` the value was 6.8 µM; for `NC(CS)c1cccc(S(N)(=O)=O)c1` (stereo not drawn), 35 µM.
On to `N[C@@H](c1cccc(S(N)(=O)=O)c1)[C@@H](S)C(=O)N[C@@H](Cc1ccc(O)cc1)C(=O)N[C@@H](Cc1c[nH]cn1)C(=O)NCc1ccccc1`, for which the affinity corresponds to a Ki of 3 µM.
With `N[C@H](c1cccc(S(N)(=O)=O)c1)[C@@H](S)C(=O)N[C@@H](Cc1ccc(O)cc1)C(=O)N[C@@H](Cc1c[nH]cn1)C(=O)NCc1ccccc1` the figure was 6 µM; with `N[C@@H](c1cccc(S(N)(=O)=O)c1)[C@H](S)C(=O)N[C@@H](Cc1ccc(O)cc1)C(=O)N[C@@H](Cc1c[nH]cn1)C(=O)NCc1ccccc1`, 9.6 µM.
`N[C@H](c1cccc(S(N)(=O)=O)c1)[C@H](S)C(=O)N[C@@H](Cc1ccc(O)cc1)C(=O)N[C@@H](Cc1c[nH]cn1)C(=O)NCc1ccccc1` yielded a Ki of 4 µM.
With `C[C@@H](O)[C@H](NC(=O)[C@H](CCC(=O)O)NC(=O)[C@@H](Cc1ccccc1)NC(=O)C(S)[C@@H](N)CCC(=O)ON)C(=O)O` (mixture of isomers) the figure was 100 µM; with `C[C@@H](O)[C@H](NC(=O)[C@H](CCC(=O)O)NC(=O)[C@@H](Cc1ccccc1)NC(=O)C(S)[C@@H](N)CCC(=O)ON)C(=O)N[C@@H](CO)C(=O)O` (mixture of isomers), 80 µM.
